Assay results: ChEMBL document CHEMBL4017532, “Multifunctional Hybrid Compounds Derived from 2-(2,5-Dioxopyrrolidin-1-yl)-3-methoxypropanamides with Anticonvulsant and Antinociceptive Properties” (J Med Chem, 2017)
Calls of active or inactive are those of the source.

Key:
Rattus norvegicus [1] = species: Rattus norvegicus; experiment: Displacement of [3H]diltiazem from L-type calcium channel diltiazem binding site in rat cerebral cortical membranes at 100 uM after 60 mins; type: cell membranes
How it was run: (§1)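 Radioligand binding was run as a contract service. Percent inhibition of specific labelled-ligand binding was measured at 100 μM test compound, or 200 μM for hERG.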

Mus musculus [2] = experiment: Anticonvulsant activity in Albino Swiss CD-1 mouse assessed as protection against 6 Hz current-induced seizure at 100 mg/kg, ip pretreated up to 2 hrs followed by 6 Hz current induction for 3 secs relative to control; type: functional
Mus musculus [3] = experiment: Anticonvulsant activity in ip dosed Albino Swiss CD-1 mouse assessed as inhibition of pentylenetetrazole-induced seizures administered up to 2 hrs prior to PTZ induction measured at time to peak effect; type: functional; details: Swiss CD-1, ip
Mus musculus [4] = species: Mus musculus; experiment: Potency index, ratio of valproic acid ED50 to compound ED50 for protection against pentylenetetrazole-induced seizures in Albino Swiss CD-1 mouse; type: functional
Mus musculus [5] = experiment: Antinociceptive activity in Albino Swiss CD-1 mouse assessed as inhibition of formalin-induced neurogenic pain response administered ip 30 mins before formalin injection measured up to 5 mins; type: functional; details: Swiss CD-1, ip
How it was run: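 Male CD-1 mice were given test agents ip 30 min before subcutaneous intraplantar formalin. Doses were 12.5, 25 or 50 mg/kg, or 100, 150 or 200 mg/kg for the reference. Vehicle was 1% Tween 80 at 10 mL/kg. Paw licking time was recorded in phase I (0–5 min) and phase II (15–30 min). Data are mean ± SEM of 8–10 mice, by Dunnett's test. ED50 was obtained by log-probit analysis with 95% confidence limits.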

Mus musculus [6] = experiment: Antinociceptive activity in Albino Swiss CD-1 mouse assessed as inhibition of capsaicin-induced nociception by measuring time spent licking injected paw at 100 mg/kg, ip administered 30 mins mins prior to capsaicin challenge measured for 5 mins relative to control; type: functional; details: Swiss CD-1, ip
How it was run: (§2)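 Mice (male CD-1, 18–25 g) were pretreated ip 30 min before intraplantar capsaicin. Doses were 25, 50 or 100 mg/kg, or 100, 150 or 200 mg/kg for the reference. Vehicle was 1% Tween 80 at 10 mL/kg. Duration of nociceptive response was scored over 5 min after injection. Data are mean ± SEM of 8–10 mice, by one-way ANOVA with Dunnett's test against vehicle.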

Mus musculus [7] = experiment: Anticonvulsant activity in ip dosed Albino Swiss CD-1 mouse assessed as protection against 32 mA current-induced seizure treated up to 2 hrs prior to 6-Hz current induction measured at time to peak effect; type: functional; details: Swiss CD-1, ip
Mus musculus [8] = experiment: Anticonvulsant activity in Albino Swiss CD-1 mouse assessed as protection against maximal electroshock-induced seizures at 100 mg/kg, ip pretreated up to 2 hrs followed by 50 Hz current induction for […] relative to control; type: functional
Mus musculus [9] = experiment: Protection index, ratio of TD50 for neurotoxicity in ip dosed Albino Swiss CD-1 mouse to ED50 for ip dosed Albino Swiss CD-1 mouse model of 6 Hz-induced siezures
How it was run: (§3)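 Acute neurological toxicity after ip dosing (1% Tween 80 suspension) was assessed in the mouse chimney test. TD50 with 95% confidence limits was derived by probit analysis. Protective index is TD50 from the chimney test divided by ED50 from the MES, scPTZ or 6 Hz test.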

Mus musculus [10] = experiment: Antinociceptive activity in Albino Swiss CD-1 mouse assessed as inhibition of capsaicin-induced nociception by measuring time spent licking injected paw administered ip 30 mins mins prior to capsaicin challenge measured for 5 mins; type: functional, organism-based; how it was run: as §2
Mus musculus [11] = experiment: Anticonvulsant activity in Albino Swiss CD-1 mouse assessed as protection against maximal electroshock-induced seizures by measuring time to peak effect at 100 mg/kg, ip pretreated up to 2 hrs followed by 50 Hz current induction for […]; type: functional
Mus musculus [12] = experiment: Protection index, ratio of TD50 for neurotoxicity in ip dosed Albino Swiss CD-1 mouse to ED50 for ip dosed maximal electroshock induced seizure Albino Swiss CD-1 mouse; how it was run: as §3
Rattus norvegicus [13] = species: Rattus norvegicus; experiment: Displacement of (-)-[3H](-)D 888 from L-type calcium channel verapamil binding site in rat cerebral cortex at 100 uM; how it was run: as §1
[14] = Retention time of the compound by LC-MS method
Rattus norvegicus [15] = species: Rattus norvegicus; experiment: Displacement of [3H]CGP 39653 from NMDA receptor in rat cerebral cortex at 100 uM after 60 mins by liquid scintillation counting; how it was run: as §1
Mus musculus [16] = experiment: Antiallodynic activity in oxaliplatin-induced Albino Swiss CD-1 mouse model of peripheral neuropathy assessed as elevation in pain sensitivity threshold at 100 mg/kg, ip administered 30 mins prior to oxaliplatin challenge relative to control; type: functional
How it was run: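 Male CD-1 mice, 18–25 g, that had developed oxaliplatin-induced tactile allodynia were dosed ip 30 min before testing. Doses were 25, 50 or 100 mg/kg, or 50, 100 or 150 mg/kg for the reference. Vehicle was 1% aqueous Tween 80. Paw-withdrawal force was measured by von Frey filaments. Data are mean ± SEM, analysed by repeated-measures ANOVA with Dunnett's test against oxaliplatin plus vehicle mice.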

For `COCC(C(=O)N1CCN(c2ccc(C(F)(F)F)cc2)CC1)N1C(=O)CCC1=O` (stereo unspecified), the inhibition (Rattus norvegicus [1]) was “inactive”, the Activity (Mus musculus [2]) was “<=75%” and the ED50 (Mus musculus [3]) was 123 mg/kg. For the same molecule, the “Ratio ED50” value (Mus musculus [4]) was 2, the ED50 (Mus musculus [5]) was 26 mg/kg and the inhibition in vivo at 100 mg/kg (Mus musculus [6]) was 59.3%. For the same molecule, the ED50 (Mus musculus [7]) was 22.4 to 26.9 mg/kg, the Activity (Mus musculus [8]) was 75 - 100% and the “Ratio TD50/ED50” value (Mus musculus [9]) was 5.8 - 8.9. The inhibition (Mus musculus [10]) was “Dose-dependent effect”, the Time (Mus musculus [11]) was 0.25 to 1 h and the “Ratio TD50/ED50” value (Mus musculus [12]) was 1.9 - 2.5. For the same molecule, the inhibition (Rattus norvegicus [13]) was “inactive”, the Retention time [14] was 6.11 min and the inhibition (Rattus norvegicus [15]) was “inactive”. It also gave an Activity (Mus musculus [16]) of 149.2%.
